This note sets out measurements from ChEMBL document CHEMBL1153750, “ent-kaurane and ent-pimarane diterpenoids from Siegesbeckia pubescens” (J Nat Prod, 2010).

For orientation: IC50 means the point on the concentration scale where inhibition reaches its midpoint.

Converted amounts (≈) assume the structure as drawn.

Common to all, as to type: functional, cell-based
Test [1] in a line: Cytotoxicity against rat HSC-T6 cells after 44 hrs by MTT assay. Put shortly: (§1)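 Exponential-phase cells seeded at 5 × 10⁴ per well and preincubated 24 h at 37 °C, 5% CO₂. Test agent added in triplicate at final 10, 50 and 100 μg/mL, incubated 44 h at 37 °C. MTT then added for 4 h at 37 °C, absorbance read at 490 nm. IC50 derived from percentage inhibition by linear regression.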
On the technique in general: Tetrazolium dyes change colour on reduction, which living cells bring about.

The test system of a further test is HeLa. In words: Cytotoxicity against human HeLa cells after 44 hrs by MTT assay. Put shortly: as §1
The subject of a further test is B16. As to the kind of experiment: Cytotoxicity against mouse B16 cells after 44 hrs by MTT assay. Put shortly:
as §1

[2] abbreviates: Rattus norvegicus, HSC-T6, 44 h, read-out: IC50.
Where [3] appears, read: Homo sapiens, HeLa, 44 h, read-out: IC50.
The mark [4] stands for this setting: Mus musculus, B16, 44 h, read-out: IC50.

For the molecule `CC(=O)OC[C@@]1(C(=O)O)CCC[C@@]2(C)[C@@H]3CC[C@H]4C[C@@]3(CC[C@H]12)C[C@H]4COC(=O)C(C)C`, the figures for the half-maximal inhibitory concentration (IC50) (in test [1] (setting [2]); in the test on HeLa (setting [3]); in the test on B16 (setting [4])) were 24.6 µg/mL (≈ 54.8 µM), 24.6 µg/mL (≈ 54.8 µM) and 22.8 µg/mL (≈ 50.8 µM), respectively.
Regarding `CC1(C)OC[C@@H]([C@]2(C)C=C3CC[C@@H]4C(C)(C)[C@H](O)CC[C@@]4(C)C3CC2)O1` (stereo partly drawn), the IC50 is 12.6 µg/mL (≈ 34.8 µM) in test [1] (setting [2]), 11.7 µg/mL (≈ 32.3 µM) in the test on HeLa (setting [3]) and 7.8 µg/mL (≈ 21.5 µM) with B16 (setting [4]).
For `C[C@@]12CCC[C@@](C)(C(=O)O)[C@H]1CC[C@@]13C[C@H](CC[C@H]12)[C@@](O)(CO)C3` the same measures were greater than 100 µg/mL, greater than 100 µg/mL and greater than 100 µg/mL.
For the molecule `CC1(C)[C@H](O)CC[C@@]2(C)[C@@H]3CC[C@](C)([C@@H](O)CO)C=C3CC[C@H]12` [DARUTIGENOL], the results for the IC50 result (in test [1] (hsc-t6); with HeLa (setting [3]); with B16 (b16)) were “Not Active”, greater than 100 µg/mL and “Not Active”, respectively.
For the molecule `C[C@@]1(CO)C[C@@H](O)C[C@@]2(C)[C@@H]3CC[C@](C)([C@@H](O)CO)C=C3CC[C@H]12` [KIRENOL], the results for the concentration for half-maximal inhibition (IC50) (in test [1] (setting [2]); in the test on HeLa (hela); with B16 (setting [4])) were greater than 100 µg/mL, “Not Active” and greater than 100 µg/mL, respectively.
`CC(=O)O[C@H]1C(=O)[C@@]2(C)[C@H]([C@H](OC(=O)c3ccccc3)[C@]3(O)C[C@H](OC(=O)[C@H](O)[C@@H](NC(=O)c4ccccc4)c4ccccc4)C(C)=C1C3(C)C)[C@]1(OC(C)=O)CO[C@@H]1C[C@@H]2O` [PACLITAXEL]: the IC50 stood at 0.75 µg/mL (≈ 0.878 µM) in test [1] (setting [2]), 0.61 µg/mL (≈ 0.714 µM) in the test with HeLa (setting [3]) and 0.63 µg/mL (≈ 0.738 µM) in the test on B16 (setting [4]).
